Laboratory results from ChEMBL document CHEMBL4342478, “Discovery of Potent N-Ethylurea Pyrazole Derivatives as Dual Inhibitors of Trypanosoma brucei and Trypanosoma cruzi” (ACS Med Chem Lett, 2020).
Active and inactive are the calls of the source. The calls are words filed in the database; no cut-off is given here.

How the values were obtained:
[1] = test system: Leishmania donovani; assay: AntiLeishmanial activity against amastigote form of Leishmania donovani MHOM/ET/67/L82 after 72 hrs by Alamar blue dye based fluorometric analysis; format: functional, organism-based
[2] = Selectivity index, ratio of cytotoxicity against rat H9C2 cells to IC50 for antitrypanosomal activity against Trypanosoma cruzi infected in rat H9C2 cells; format: toxicity, cell-based; details: read-out: Selectivity Index
[3] = Half life in human liver microsomes; format: ADME, Microsome
[4] = Metabolic stability in human liver microsomes; format: ADME, Microsome
[5] = test system: Plasmodium falciparum; assay: Antiplasmodial activity against erythrocytic stage of Plasmodium falciparum after 48 hrs by [3H]-hypoxanthine incorporation assay; format: functional, organism-based
[6] = test system: Trypanosoma cruzi; assay: Trypanosomacidal activity against Trypanosoma cruzi strain Y trypomastigotes assessed as reduction in number of infected cells at 0.078 uM measured for 24 to 96 hrs by Hoechst 33342 staining based fluorescence imaging assay relative to benznidazole; format: functional
Summary of the method: (§1)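 Time-to-kill assay against intracellular T. cruzi, with test article at 0.312 or 0.078 μM. Controls were benznidazole 20 μM, posaconazole 0.04 μM and DMSO. The number of infected host cells was tracked over time after drug addition.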

[7] = test system: Trypanosoma cruzi; assay: Antitrypanosomal activity against Trypanosoma cruzi Brazil trypomastigotes expressing firefly luciferase infected in BALB/c mouse assessed as reduction in parasitemia at 50 mg/kg, po via gavage twice daily at 30 mins after administration with 50 mg/kg, ip CYP inhibitor, 1-aminobenzotriazole twice daily and measured after 6 days by bioluminescence assay; format: functional, organism-based
Summary of the method: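 BALB/c mice were infected with trypomastigotes of a transgenic T. cruzi Brazil strain expressing firefly luciferase. Treatment was by oral gavage twice daily: vehicle (PBS with 2% methylcellulose and 0.5% Tween 80), or 50 mg/kg test article given 30 min after ip 1-aminobenzotriazole 50 mg/kg. Benznidazole 30 mg/kg was given by oral gavage once daily. Parasite load was measured by bioluminescence imaging at treatment day 0 (3 days post infection) and day 6.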

[8] = test system: Trypanosoma brucei rhodesiense; assay: Antitrypanosomal activity against blood stream form of Trypanosoma brucei rhodesiense STIB900 after 72 hrs by Alamar blue based fluorometric assay; format: functional, organism-based
[9] = Kinetic solubility of compound at pH 2 to 6.5 by nephelometry; format: physicochemical; details: buffer, read-out: Kinetic_solubility
[10] = Metabolic stability in mouse liver microsomes; format: ADME, Microsome
[11] = test system: Trypanosoma brucei brucei; assay: Antitrypanosomal activity against Trypanosoma brucei brucei BS427 after 48 hrs by resazurin dye based fluorescence assay; format: functional, organism-based; details: Trypanosoma brucei, BS427, 48 h; read-out: IC50
Summary of the method: (§2)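 IC50 values are the mean of two independent experiments. The T. b. brucei assay uses free parasites. The T. cruzi assay uses intracellular parasites in H9c2 host cells.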

[12] = Toxicity in BALB/c mouse infected with Trypanosoma cruzi Brazil trypomastigotes expressing firefly luciferase assessed as lethargy at 50 mg/kg, po via gavage twice daily at 30 mins after administration with 50 mg/kg, ip CYP inhibitor, 1-aminobenzotriazole twice daily; format: organism-based; details: in vivo, 0.5 h
Summary of the method: (§3)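 Acutely infected BALB/c mice carried luciferase-expressing T. cruzi Brazil strain. Mice received oral gavage twice daily of 50 mg/kg test article in PBS with 2% methylcellulose and 0.5% Tween 80. Each dose followed ip 1-aminobenzotriazole 50 mg/kg by 30 min.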

[13] = Selectivity index, ratio of IC50 for human HEK293 cells incubated for 69 hrs by resazurin dye based fluorescence analysis to IC50 for antitrypanosomal activity against Trypanosoma brucei brucei BS427; format: toxicity; details: read-out: Ratio IC50
[14] = Toxicity in BALB/c mouse infected with Trypanosoma cruzi Brazil trypomastigotes expressing firefly luciferase assessed as body weight loss at 50 mg/kg, po via gavage twice daily at 30 mins after administration with 50 mg/kg, ip CYP inhibitor, 1-aminobenzotriazole twice daily; format: organism-based; details: in vivo, 0.5 h; summary of the method: as §3
[15] = test system: Trypanosoma cruzi; assay: Antitrypanosomal activity against Trypanosoma cruzi infected in rat H9C2 cells by DRAQ5 DNA dye based imaging analysis; format: functional, organism-based; summary of the method: as §2
[16] = test system: Trypanosoma cruzi; assay: Antitrypanosomal activity against Trypanosoma cruzi Tulahuen C2C4 trypomastigotes infected in rat L6 cells after 96 hrs by photometric analysis; format: functional, organism-based
[17] = test system: Trypanosoma cruzi; assay: Trypanosomacidal activity against Trypanosoma cruzi strain Y trypomastigotes assessed as reduction in number of infected cells at 0.078 uM measured within first 24 hrs by Hoechst 33342 staining based fluorescence imaging assay; format: functional, organism-based; summary of the method: as §1

half-life [3]: 23 min | Stability [4]: Stable | solubility kinetic [9]: > 20 µg/mL | Stability [10]: Stable | IC50 [11]: 9 nM | IC50 [15]: 16 nM
SMILES: O=C(NCCn1ccc(-c2ccc(F)c(F)c2)n1)N1CC[C@H](F)C1
Activity [1]: Active | selectivity ratio [2]: 588 to 3160 | Activity [5]: Active | fold change (FC) [6]: 36 | Activity [7]: Active | Activity [8]: Active | Activity [12]: Toxic | selectivity ratio at 69 h [13]: 8650 | Activity [14]: Toxic | Activity [16]: Active | Activity [17]: Active
